The source of these data is ChEMBL document CHEMBL1153368, “Benzophenone-N-ethyl piperidine ether analogues--synthesis and efficacy as anti-inflammatory agent” (Bioorg Med Chem Lett, 2009).

SMILES strings stand for the structures. The source made the active and inactive calls. The calls are words filed in the database; no cut-off is given here.

Data set [1] deals with Mus musculus. Put plainly: Toxicity in carrageenan treated Albino mouse liver assessed as fatty change at 100 mg/kg, po administered 1 hr before carrageenan challenge measured after 4 hrs by hematoxilen eosine staining. It counts as organism-based. On the set-up: dose 100 mg/kg, route oral. The following applies: in vivo. The method in brief: (§1)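 Mice given oral doses suspended in 0.5% CMC (vehicle controls) for the carrageenan paw edema experiment. Animals sacrificed 4 h after the paw edema experiments. Liver, stomach and kidneys removed and fixed in 10% formalin, then sections scored microscopically for kidney edema and mononuclear cell infiltration, gastritis/ulceration, and liver fatty change, acute hepatitis/spotty necrosis and cholestasis.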

Data set [2] concerns Mus musculus. Put plainly: Toxicity in carrageenan treated Albino mouse kidney assessed as […] mononuclear lymphocytes at 100 mg/kg, po administered 1 hr before carrageenan challenge measured after 4 hrs by hematoxilen eosine staining. The class given is organism-based. Set-up: dose 100 mg/kg, route oral. As to conditions: in vivo. The method in brief: as §1
The test system of data set [3] is Mus musculus. Description: Toxicity in carrageenan treated Albino mouse kidney assessed as edema at 100 mg/kg, po administered 1 hr before carrageenan challenge measured after 4 hrs by hematoxilen eosine staining. It counts as organism-based. On the set-up: dose 100 mg/kg, route oral. As to conditions: in vivo. The method in brief: as §1
The test system of data set [4] is Mus musculus. Description: Antiinflammatory activity in Albino mouse assessed as inhibition of carrageenan-induced foot paw edema at 100 mg/kg, po administered 1 hr before carrageenan challenge measured after 2 hrs. The class given is functional. The method in brief:
(§2)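 Fasted mice (water free) dosed orally with suspensions in 0.5% CMC; controls received vehicle only. Right hind paw thickness measured with a dial gauge 1 h after dosing, then carrageenan-induced edema re-measured 2 h later. Effect expressed as percent inhibition of edema versus control; mean of n = 6.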
For orientation: The carrageenan paw model is a standard test of acute inflammation.

Data set [5] deals with Mus musculus. Put plainly: Antiinflammatory activity against carrageenan-induced inflammation in Albino mouse air ppouch model assessed as number of polymorphonuclear leukocytes infiltration at 100 mg/kg, po administered 1 hr before carrageenan challenge measured after 4 hrs by air pouch test. The class given is functional. In outline:
(§3)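 Mice housed in groups of six, food withdrawn the day before with water free. Dosing by oral gavage in 0.5% CMC, with vehicle-only controls. Air pouch made by sc injection of 1 ml air over 3 days. On day 3, 1 ml of 10 mg/ml carrageenan (heat-sterilized, held at 37 °C) injected into the pouch, 1 h after dosing. Killed 4 h later; pouch lavaged with 3 ml PBS-heparin, spun 2000 rpm 15 min 4 °C, PMNL counted by Coulter Counter; n = 6.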

In data set [6] the test system is Mus musculus. Put plainly: Toxicity in carrageenan treated Albino mouse liver assessed as acute hepatitis at 100 mg/kg, po administered 1 hr before carrageenan challenge measured after 4 hrs by hematoxilen eosine staining. On the set-up: dose 100 mg/kg, route oral. The class given is organism-based. As to conditions: in vivo. In outline:
as §1

In data set [7] the test system is Mus musculus. Put plainly: Toxicity in carrageenan treated Albino mouse liver assessed as cholestasis at 100 mg/kg, po administered 1 hr before carrageenan challenge measured after 4 hrs by hematoxilen eosine staining. It counts as organism-based. Set-up: dose 100 mg/kg, route oral. As to conditions: in vivo. In outline:
as §1

Data set [8] relates to Mus musculus. Description: Toxicity in carrageenan treated Albino mouse stomach assessed as gastric ulcer at 100 mg/kg, po administered 1 hr before carrageenan challenge measured after 4 hrs by hematoxilen eosine staining. As to conditions: in vivo. Set-up: dose 100 mg/kg, route oral. It counts as organism-based. In outline:
as §1

For data set [9], the species on record is Mus musculus. Description: animal or person. As to conditions: Albino, po, read-out: INH.
Data set [10] relates to Mus musculus. Description: Antiinflammatory activity against carrageenan-induced inflammation in Albino mouse air ppouch model assessed as number of polymorphonuclear leukocytes infiltration at 10 mg/kg, po administered 1 hr before carrageenan challenge measured after 4 hrs by air pouch test. The class given is functional. In outline:
as §3

Data set [11] deals with Mus musculus. Put plainly: Toxicity in carrageenan treated Albino mouse stomach assessed as gastric ulcer at 10 mg/kg, po administered 1 hr before carrageenan challenge measured after 4 hrs by hematoxilen eosine staining. The class given is organism-based. On the set-up: dose 10 mg/kg, route oral. As to conditions: in vivo. In outline: as §1
For data set [12], the system named is Mus musculus. Description: Toxicity in carrageenan treated Albino mouse liver assessed as cholestasis at 10 mg/kg, po administered 1 hr before carrageenan challenge measured after 4 hrs by hematoxilen eosine staining. It counts as organism-based. On the set-up: dose 10 mg/kg, route oral. As to conditions: in vivo. The method in brief:
as §1

Data set [13] concerns Mus musculus. Put plainly: Antiinflammatory activity in Albino mouse assessed as inhibition of carrageenan-induced foot paw edema at 10 mg/kg, po administered 1 hr before carrageenan challenge measured after 2 hrs. The class given is functional. The method in brief:
as §2

On to `Cc1cc(C(=O)c2ccccc2Br)ccc1OCCN1CCCCC1`, for which the Activity result in the data set with Mus musculus [1] is “Non-toxic”; in the data set with Mus musculus [2], “Non-toxic”; with Mus musculus [3], “Non-toxic”; in the data set on Mus musculus [5], 56.25 ×10⁵ /cm'3; with Mus musculus [6], “Non-toxic”; in the data set on Mus musculus [7] it was “Non-toxic”. Also, in the data set on Mus musculus [4], the inhibition in vivo at 100 mg/kg amounted to 51.4%.

For the molecule `Cc1cc(C(=O)c2ccc(Br)cc2)ccc1OCCN1CCCCC1`, the Activity result in the data set with Mus musculus [1] was “Non-toxic”; in the data set on Mus musculus [8], “Non-toxic”; in the data set with Mus musculus [2], “Non-toxic”; with Mus musculus [3], “Non-toxic”; in the data set on Mus musculus [5], 31.75 ×10⁵ /cm'3; in the data set on Mus musculus [6] it was “Non-toxic”. In the data set on Mus musculus [7], the Activity result is “Non-toxic”. Also, in the data set on Mus musculus [4], the inhibition in vivo at 100 mg/kg worked out at 67.5%.

Take `Cc1cc(C(=O)c2ccccc2)ccc1OCCN1CCCCC1`: the Activity entry is given as “Non-toxic” in the data set on Mus musculus [2], “Non-toxic” with Mus musculus [3] and 95.25 ×10⁵ /cm'3 in the data set with Mus musculus [5]. Moreover, the inhibition in vivo at 100 mg/kg in the data set with Mus musculus [4] was found to be 22.4%.

Take `Cc1ccc(C(=O)c2ccc(OCCN3CCCCC3)c(C)c2)cc1`: the Activity entry in the data set on Mus musculus [1], in the data set on Mus musculus [8], in the data set on Mus musculus [2], in the data set on Mus musculus [3] and in the data set with Mus musculus [7] was “Non-toxic” each time. In addition, the inhibition entry in the data set with Mus musculus [4] was “inactive”.

Turning to `Cc1cccc(C(=O)c2ccc(OCCN3CCCCC3)c(C)c2)c1`, the Activity result is on record as “Non-toxic” with Mus musculus [3], 104.76 ×10⁵ /cm'3 with Mus musculus [5], “Non-toxic” in the data set on Mus musculus [6] and “Non-toxic” in the data set with Mus musculus [7]. Also, the inhibition in vivo at 100 mg/kg in the data set with Mus musculus [4] stood at 15.4%.

For the molecule `Cc1cc(C(=O)c2ccc(Cl)cc2Cl)ccc1OCCN1CCCCC1`, the Activity result is “Non-toxic” in the data set on Mus musculus [1]; “Non-toxic” in the data set with Mus musculus [8]; “Non-toxic” in the data set with Mus musculus [2]; “Non-toxic” in the data set with Mus musculus [3]; 30.15 ×10⁵ /cm'3 with Mus musculus [5]; “Non-toxic” in the data set with Mus musculus [7]. Moreover, the inhibition in vivo at 100 mg/kg with Mus musculus [4] is 68.7%.

Consider `Cc1cc(C(=O)c2ccccc2C)ccc1OCCN1CCCCC1`, for which the Activity entry in the data set on Mus musculus [8] is “Non-toxic”; with Mus musculus [2], “Non-toxic”; with Mus musculus [3], “Non-toxic”; in the data set on Mus musculus [5] it was 69.51 ×10⁵ /cm'3. The inhibition in vivo at 100 mg/kg in the data set on Mus musculus [4] was 35.6%.

For the molecule `CCCCC1C(=O)N(c2ccccc2)N(c2ccccc2)C1=O` [PHENYLBUTAZONE], the inhibition in vivo at 100 mg/kg with Mus musculus [4] is 53.3%. Besides, in the data set with Mus musculus [5], the Activity is 53.28 ×10⁵ /cm'3.

As to `Cc1cc(C(=O)c2ccc(F)cc2)ccc1OCCN1CCCCC1`, the Activity entry is “Non-toxic” with Mus musculus [1]; “Non-toxic” with Mus musculus [8]; “Non-toxic” in the data set on Mus musculus [2]; “Non-toxic” with Mus musculus [3]; 32.41 ×10⁵ /cm'3 with Mus musculus [5]; “Non-toxic” in the data set on Mus musculus [6]. Further, the Activity entry in the data set on Mus musculus [7] was “Non-toxic”. Also, the inhibition in vivo at 100 mg/kg with Mus musculus [4] turned out to be 60.6%.

Take `COc1ccc2cc([C@H](C)C(=O)O)ccc2c1` [NAPROXEN]: the inhibition in vivo at 30 mg/kg in the data set filed under Mus musculus [9] was 66.9%.

`COc1ccc(C(=O)c2ccc(OCCN3CCCCC3)c(C)c2)cc1`: the Activity entry in the data set with Mus musculus [1] is on record as “Non-toxic”; in the data set on Mus musculus [2] it was “Non-toxic”; with Mus musculus [3] it was “Non-toxic”; in the data set on Mus musculus [5], 56.26 ×10⁵ /cm'3; with Mus musculus [7] it was “Non-toxic”. For the same molecule, in the data set with Mus musculus [4], the inhibition in vivo at 100 mg/kg is 51.4%.

Regarding `COc1ccc2c(c1)c(CC(=O)O)c(C)n2C(=O)c1ccc(Cl)cc1` [INDOMETHACIN], the values for the Activity with Mus musculus [10], in the data set with Mus musculus [11] and with Mus musculus [12] were 68.81 ×10⁵ /cm'3, “Toxic” and “Non-toxic”, respectively. In the data set on Mus musculus [13], the inhibition in vivo at 10 mg/kg is 32.1%.

`Cc1cc(C(=O)c2cccc(Cl)c2)ccc1OCCN1CCCCC1`: the Activity result is on record as “Non-toxic” with Mus musculus [8], “Non-toxic” with Mus musculus [3], 56.26 ×10⁵ /cm'3 in the data set with Mus musculus [5] and “Non-toxic” in the data set with Mus musculus [7]. Further, the inhibition in vivo at 100 mg/kg in the data set with Mus musculus [4] was 51.4%.
